In ChEMBL document CHEMBL2331249, “Cytotoxicity of lapachol, β-lapachone and related synthetic 1,4-naphthoquinones against oesophageal cancer cells” (Eur J Med Chem, 2013):
Active and inactive are the calls of the source. The calls are words filed in the database; no cut-off is given here.

Experiments:
[1] = Cytotoxicity against human WHCO1 cells after 48 hrs by MTT assay; conditions: WHCO1, 48 h
[2] = Ratio of cisplatin IC50 to compound IC50 for human WHCO1 cells after 48 hrs by MTT assay
NIH3T3 = assay: Cytotoxicity against mouse NIH/3T3 cells after 96 hrs by MTT assay; assay type: cell-based; conditions: for IC50: Mus musculus, NIH3T3, 96 h; for Activity: mouse, nih3t3, 96 h
Outline: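 NIH3T3 fibroblasts kept in DMEM with 10% heat-inactivated FCS plus penicillin/streptomycin/amphotericin at 37 °C, 9% CO2. Seeded at 1000 cells/well overnight, then exposed to 0, 10, 100, 1 000 and 10 000 nM or vehicle (0.02% v/v) for 96 h.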

WHCO1 [3] = assay: Induction of apoptosis in human WHCO1 cells assessed as increase in c-jun level after 6 to 24 hrs by MTT assay; assay type: functional, cell-based; conditions: in the assay text read “by Western blot analysis” for “by MTT assay”
Outline: (§1)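 Western blot of WHCO1 cells given varying concentrations for 6, 24 and 48 h, protein extracted at each time point. PARP cleavage to […] 85 kDa fragments taken as the apoptosis marker; c-Jun levels probed on the same blots.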

WHCO1 [4] = assay: Induction of apoptosis in human WHCO1 cells assessed as PARP cleavage at 20 uM after 6 to 48 hrs by MTT assay; assay type: functional, cell-based; conditions: in the assay text read “by Western blot analysis” for “by MTT assay”
Outline: as §1

WHCO1 [5] = assay: Induction of apoptosis in human WHCO1 cells assessed as PARP cleavage at 5 to 10 uM after 6 to 48 hrs by MTT assay; assay type: functional, cell-based; conditions: in the assay text read “by Western blot analysis” for “by MTT assay”
Outline: as §1

[6] = Cytotoxicity against human WHCO1 cells after 24 hrs by MTT assay; assay type: functional, cell-based; conditions: WHCO1, 24 h
[7] = Ratio of cisplatin IC50 to compound IC50 for human WHCO1 cells after 24 hrs by MTT assay; assay type: functional

Question: For `CC(O)C1=CC(=O)c2ccccc2C1=O` (stereo not given), which IC50 [1] is on record?
Answer: The IC50 was 6.4 µM.

Question: With `O=C(C1=CC(=O)c2ccccc2C1=O)c1ccccc1` as the molecule, how does the IC50 [1] read?
Answer: The IC50 was 63.4 µM.

Question: With `O=C(C1=CC(=O)c2ccccc2C1=O)c1cccc(F)c1` as the molecule, how does the IC50 [1] read?
Answer: The IC50 was 94.8 µM.

Question: What does the source list for `O=C1C=C(c2ccccc2)C(=O)c2ccccc21`?
Answer: Ratio IC50 [2]: 2; IC50 [1]: 11.7 µM

Question: With `Cc1cc(Cl)ccc1C(=O)C1=CC(=O)c2ccccc2C1=O` as the molecule, how does the IC50 [1] read?
Answer: The IC50 was 50.4 µM.

Question: With `CC1(C)CC2=C(O1)c1ccccc1C(=O)C2=O` [NOR-BETA-LAPACHONE] as the molecule, how does the “Ratio IC50” value [2] read?
Answer: The value was 7.

Question: And the IC50 [1]?
Answer: Its IC50 is 2.4 µM.

Question: Which “Ratio IC50” value [2] does the source give for `O=C1C=C(C(O)c2ccoc2)C(=O)c2ccccc21` (stereo not given) here?
Answer: Its value is 2.

Question: And the IC50 [1]?
Answer: Its IC50 is 10.9 µM.

Question: For `O=C(CCc1ccccc1)C1=CC(=O)c2ccccc2C1=O`, which IC50 [1] is on record?
Answer: Its IC50 is 83.7 µM.

Question: Which “Ratio IC50” value [2] does the source give for `O=C1C=C(C(O)c2ccc(F)cc2)C(=O)c2ccccc21` (stereo not given) here?
Answer: The value was 2.

Question: And the IC50 [1]?
Answer: Its IC50 is 5.1 µM.

Question: What about the IC50 (NIH3T3) of the same molecule?
Answer: Its IC50 is 11.7 µM.

Question: With `O=C1C=C(C(O)c2cccc(F)c2)C(=O)c2ccccc21` (stereo not given) as the molecule, how does the “Ratio IC50” value [2] read?
Answer: The value was 2.

Question: And the IC50 [1]?
Answer: Its IC50 is 5.5 µM.

Question: And the IC50 (NIH3T3)?
Answer: Its IC50 is 82 µM.

Question: For `Cc1cc(Cl)ccc1C(O)C1=CC(=O)c2ccccc2C1=O` (stereo not given), which “Ratio IC50” value [2] is on record?
Answer: The value was 2.

Question: And the IC50 [1]?
Answer: Its IC50 is 3.4 µM.

Question: What about the IC50 (NIH3T3) of the same molecule?
Answer: The IC50 was 7.4 µM.

Question: With `O=C1C=C(C(O)c2ccc(Cl)cc2)C(=O)c2ccccc21` (stereo not given) as the molecule, how does the “Ratio IC50” value [2] read?
Answer: The value was 2.

Question: And the IC50 [1]?
Answer: Its IC50 is 3 µM.

Question: And the Activity (NIH3T3)?
Answer: Its Activity is “Non-toxic”.

Question: For `CC1(C)CCC2=C(O1)c1ccccc1C(=O)C2=O` [LAPACHONE], which “Ratio IC50” value [2] is on record?
Answer: Its value is 10.

Question: And the IC50 [1]?
Answer: The IC50 was 1.6 µM.

Question: Which IC50 [1] does the source give for `O=C(C1=CC(=O)c2ccccc2C1=O)c1ccc(Cl)cc1` here?
Answer: Its IC50 is 72.9 µM.

Question: For `O=C1C=C([C@@H](O)c2ccccc2)C(=O)c2ccccc21`, which Activity (WHCO1 [3]) is on record?
Answer: The Activity was “Dose-dependent effect”.

Question: And the IC50 [1]?
Answer: The IC50 was 3.8 µM.

Question: And the Activity (WHCO1 [4])?
Answer: The Activity was “Active”.

Question: What about the Activity (WHCO1 [5]) of the same molecule?
Answer: Its Activity is “inactive”.

Question: With `CC1(C)CCC2=C(O1)C(=O)c1ccccc1C2=O` [ALPHA-LAPACHONE] as the molecule, how does the IC50 [1] read?
Answer: The IC50 was 28.7 µM.

Question: With `CC(C)=CCC1=C(O)C(=O)c2ccccc2C1=O` [LAPACHOL] as the molecule, how does the IC50 [1] read?
Answer: The IC50 was 24.1 µM.

Question: With `O=C(C1=CC(=O)c2ccccc2C1=O)c1ccc(F)cc1` as the molecule, how does the IC50 [1] read?
Answer: Its IC50 is 74.9 µM.

Question: With `O=C1C=C(C(O)c2ccc3ccccc3c2)C(=O)c2ccccc21` (stereo not given) as the molecule, how does the IC50 [6] read?
Answer: Its IC50 is 2.4 µM.

Question: And the “Ratio IC50” value [7]?
Answer: Its value is 2.

Question: For `O=C1C=C(C(O)CCc2ccccc2)C(=O)c2ccccc21` (stereo not given), which “Ratio IC50” value [2] is on record?
Answer: Its value is 2.

Question: And the IC50 [1]?
Answer: The IC50 was 4.8 µM.

Question: For `CC1(C)OC2=C(CC1O)C(=O)C(=O)c1ccccc12` (stereo not given), which “Ratio IC50” value [2] is on record?
Answer: Its value is 2.

Question: And the IC50 [1]?
Answer: The IC50 was 6.5 µM.

Question: With `C=CC(O)C1=CC(=O)c2ccccc2C1=O` (stereo not given) as the molecule, how does the IC50 [1] read?
Answer: The IC50 was 4.3 µM.

Question: For `O=C1C=C(C(O)c2cccc(Cl)c2)C(=O)c2ccccc21` (stereo not given), which “Ratio IC50” value [2] is on record?
Answer: Its value is 2.

Question: What about the IC50 [1] of the same molecule?
Answer: Its IC50 is 7.3 µM.

Question: What about the Activity (NIH3T3) of the same molecule?
Answer: The Activity was “Non-toxic”.

Question: With `O=C(C1=CC(=O)c2ccccc2C1=O)c1cccc(Cl)c1` as the molecule, how does the IC50 [1] read?
Answer: Its IC50 is 94.8 µM.

Question: Which IC50 [1] does the source give for `CC(C)=CC(O)C1=CC(=O)c2ccccc2C1=O` (stereo not given) here?
Answer: Its IC50 is 5.2 µM.

Question: What does the source list for `O=C1C=C(C(O)c2ccccc2)C(=O)c2ccccc21` (racemic)?
Answer: Ratio IC50 [2]: 11; Activity (WHCO1 [3]): Dose-dependent effect; IC50 [1]: 3.9 µM; Activity (WHCO1 [4]): Active; Activity (NIH3T3): Non-toxic; Activity (WHCO1 [5]): inactive

Question: With `CC1(C)OC2=C(CC1Br)C(=O)C(=O)c1ccccc12` (stereo not given) as the molecule, how does the “Ratio IC50” value [2] read?
Answer: Its value is 9.

Question: What about the IC50 [1] of the same molecule?
Answer: Its IC50 is 1.8 µM.

Question: With `O=C1C=C(Cc2ccccc2)C(=O)c2ccccc21` as the molecule, how does the IC50 [1] read?
Answer: Its IC50 is 21.6 µM.

Question: With `O=C1C=C([C@H](O)c2ccccc2)C(=O)c2ccccc21` as the molecule, how does the Activity (WHCO1 [3]) read?
Answer: Its Activity is “Dose-dependent effect”.

Question: And the IC50 [1]?
Answer: The IC50 was 4.3 µM.

Question: And the Activity (WHCO1 [4])?
Answer: Its Activity is “Active”.

Question: And the Activity (WHCO1 [5])?
Answer: Its Activity is “inactive”.

Question: Which IC50 [1] does the source give for `O=C(C1=CC(=O)c2ccccc2C1=O)c1ccoc1` here?
Answer: The IC50 was 96.9 µM.

Question: Which IC50 [1] does the source give for `CC(C)=CCC1=CC(=O)c2ccccc2C1=O` [DEOXYLAPACHOL] here?
Answer: The IC50 was 15 µM.
